Measured values: ChEMBL document CHEMBL1208679, “Synthesis and evaluation of a new series of Neuropeptide S receptor antagonists” (Bioorg Med Chem Lett, 2010)
Activity calls are given as the source filed them. The calls are words filed in the database; no cut-off is given here.

Assays:
Neuropeptide S receptor [1] = target: T1, Neuropeptide S receptor (Homo sapiens, UniProt Q6W5P4); assay: Antagonist activity at human recombinant NPS receptor expressed in CHOK1 cells assessed as inhibition of NPS-induced calcium mobilization by FLIPR assay; assay type: functional, cell-based, CHO-K1
T1 sequence (Q6W5P4 whole entry): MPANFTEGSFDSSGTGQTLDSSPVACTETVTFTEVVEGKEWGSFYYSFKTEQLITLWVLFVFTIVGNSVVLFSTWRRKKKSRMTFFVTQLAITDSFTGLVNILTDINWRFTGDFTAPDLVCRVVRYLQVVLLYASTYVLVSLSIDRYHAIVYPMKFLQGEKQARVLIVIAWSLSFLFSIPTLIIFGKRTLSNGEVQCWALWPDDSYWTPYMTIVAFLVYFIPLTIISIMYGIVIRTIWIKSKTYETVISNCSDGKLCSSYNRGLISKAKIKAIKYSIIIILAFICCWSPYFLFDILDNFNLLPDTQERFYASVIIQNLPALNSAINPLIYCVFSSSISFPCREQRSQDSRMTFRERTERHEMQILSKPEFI
Method in brief: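 Dual-sequence FLIPR Ca2+ mobilization in CHOK1 cells expressing recombinant NPSR, plated 24 h before the run. Fluo4AM dye loaded 1 h at 37 °C, 5% CO2. Cells incubated with titrated compound for 4 min, then an EC80 of human NPS added and read for another 4 min. Inhibition calculated against NPS-stimulated control wells. IC50 from 4-parameter logistic fits, averaged over at least two experiments.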

[2] = target: T2, MDR1 (ABCB1, P-glycoprotein) (Homo sapiens, UniProt P08183); assay: Permeability of the compound assessed as MDR1-mediated directional transport ratio by cell based assay; conditions: not told
T2 sequence (P08183 whole entry): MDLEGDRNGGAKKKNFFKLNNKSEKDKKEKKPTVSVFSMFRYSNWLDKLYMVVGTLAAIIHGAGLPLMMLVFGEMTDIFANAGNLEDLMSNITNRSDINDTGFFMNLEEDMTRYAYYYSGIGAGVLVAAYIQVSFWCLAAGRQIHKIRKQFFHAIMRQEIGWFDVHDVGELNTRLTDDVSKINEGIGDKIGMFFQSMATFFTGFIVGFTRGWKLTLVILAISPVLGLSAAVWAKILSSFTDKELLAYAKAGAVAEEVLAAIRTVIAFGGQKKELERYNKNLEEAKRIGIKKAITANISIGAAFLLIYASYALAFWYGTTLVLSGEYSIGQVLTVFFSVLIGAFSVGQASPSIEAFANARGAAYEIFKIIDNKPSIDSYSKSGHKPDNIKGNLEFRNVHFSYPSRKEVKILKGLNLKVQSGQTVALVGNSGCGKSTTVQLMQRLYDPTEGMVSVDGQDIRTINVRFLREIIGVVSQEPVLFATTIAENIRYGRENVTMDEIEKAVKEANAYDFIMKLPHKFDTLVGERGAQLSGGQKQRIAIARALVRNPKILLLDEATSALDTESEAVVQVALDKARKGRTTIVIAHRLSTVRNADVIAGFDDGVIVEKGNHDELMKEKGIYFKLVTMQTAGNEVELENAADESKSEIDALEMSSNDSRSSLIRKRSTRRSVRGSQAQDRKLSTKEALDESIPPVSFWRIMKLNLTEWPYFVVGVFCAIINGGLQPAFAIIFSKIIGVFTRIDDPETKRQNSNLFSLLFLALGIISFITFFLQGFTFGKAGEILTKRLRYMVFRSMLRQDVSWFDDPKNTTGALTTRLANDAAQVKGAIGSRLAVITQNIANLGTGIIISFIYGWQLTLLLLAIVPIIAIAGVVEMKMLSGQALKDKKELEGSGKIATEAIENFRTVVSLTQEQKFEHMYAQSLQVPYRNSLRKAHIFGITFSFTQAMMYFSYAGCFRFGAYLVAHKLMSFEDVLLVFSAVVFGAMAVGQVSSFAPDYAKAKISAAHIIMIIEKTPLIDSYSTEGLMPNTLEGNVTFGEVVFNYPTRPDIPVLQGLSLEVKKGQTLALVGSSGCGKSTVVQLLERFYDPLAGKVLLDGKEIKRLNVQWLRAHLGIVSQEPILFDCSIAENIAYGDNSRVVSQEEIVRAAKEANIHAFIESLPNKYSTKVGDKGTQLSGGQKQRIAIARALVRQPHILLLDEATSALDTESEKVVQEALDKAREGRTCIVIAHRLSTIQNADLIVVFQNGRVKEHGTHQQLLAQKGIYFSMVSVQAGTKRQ
Method in brief: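 MDR1 directional transport ratio, calculated as (B to A)/(A to B). Average of three experiments.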

[3] = target: T2, MDR1 (ABCB1, P-glycoprotein); assay: (§1) Permeability of the compound assessed as MDR1-passive permeability by cell based assay; conditions: not told; read-out: permeability
Method in brief: (§2)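 Passive permeability expressed as Papp in 10^-6 cm/s.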

[4] = Protein binding in human plasma; conditions: read-out: PPB (converted)
[5] = target: ATP-dependent translocase ABCB1 (Homo sapiens, UniProt P08183); assay: as §1; method in brief: as §2
Sequence of ATP-dependent translocase ABCB1 (P08183 whole entry): as above

Plasma = assay: Protein binding in human plasma; assay type: ADME, cell-free
[6] = Drug level in rat plasma at 30 mg/kg, ip after 0.5 hrs; assay type: ADME, organism-based; design: dose 30 mg/kg, route intraperitoneal; conditions: read-out: Drug uptake
Method in brief: (§3)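 Rats dosed 30 mg/kg ip. Plasma, brain and CSF levels measured at 0.5 h and 2.0 h and reported in nM.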

[7] = Drug level in rat brain at 30 mg/kg, ip after 0.5 hrs; assay type: ADME, organism-based; design: dose 30 mg/kg, route intraperitoneal; conditions: read-out: Drug uptake; method in brief: as §3
[8] = Drug level in rat cerebrospinal fluid at 30 mg/kg, ip after 0.5 hrs; assay type: ADME, organism-based; design: dose 30 mg/kg, route intraperitoneal; conditions: read-out: Drug uptake; method in brief: as §3
[9] = Drug level in rat plasma at 30 mg/kg, ip after 2 hrs; assay type: ADME, organism-based; design: dose 30 mg/kg, route intraperitoneal; conditions: read-out: Drug uptake; method in brief: as §3
[10] = Drug level in rat brain at 30 mg/kg, ip after 2 hrs; assay type: ADME, organism-based; design: dose 30 mg/kg, route intraperitoneal; conditions: read-out: Drug uptake; method in brief: as §3
[11] = Drug level in rat cerebrospinal fluid at 30 mg/kg, ip after 2 hrs; assay type: ADME, organism-based; design: dose 30 mg/kg, route intraperitoneal; conditions: read-out: Drug uptake; method in brief: as §3
Neuropeptide S receptor [12] = target: T3, Neuropeptide S receptor (Rattus norvegicus, UniProt P0C0L6); assay: Displacement of [3H]quinolinone from rat NPS receptor
T3 sequence (P0C0L6 whole entry): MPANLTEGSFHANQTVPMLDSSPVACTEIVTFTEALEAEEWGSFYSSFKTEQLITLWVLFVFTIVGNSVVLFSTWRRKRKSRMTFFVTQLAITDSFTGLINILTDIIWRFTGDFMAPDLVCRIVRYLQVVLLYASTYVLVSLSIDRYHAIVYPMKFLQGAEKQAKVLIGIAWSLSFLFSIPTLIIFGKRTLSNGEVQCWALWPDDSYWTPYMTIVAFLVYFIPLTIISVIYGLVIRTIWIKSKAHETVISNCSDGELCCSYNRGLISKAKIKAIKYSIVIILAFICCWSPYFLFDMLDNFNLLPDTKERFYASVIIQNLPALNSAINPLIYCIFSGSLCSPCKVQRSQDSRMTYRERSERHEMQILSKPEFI

Rattus norvegicus [13] = assay: Ex vivo receptor occupancy in ip dosed rat brain anterior olfactory nucleus assessed inhibition of [125I]NPS binding after 30 mins; assay type: functional, organism-based
Method in brief: (§4)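 Compound given 30 mg/kg ip in 25% HPB cyclodextrin. Brain taken 30 min after dosing (n = 4 rats, 2–3 sections/rat). Tissue sections incubated with 0.5 nM 125I-hNPS for 30 min, with 2 µM unlabeled hNPS defining nonspecific binding. Mean percent occupancy in AON, DEN or SC relative to vehicle was plotted against plasma compound concentration, with IC50 from nonlinear regression.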

Rattus norvegicus [14] = assay: Ex vivo receptor occupancy in ip dosed rat brain dorsal endopiriform nucleus assessed inhibition of [125I]NPS binding after 30 mins; assay type: functional, organism-based; method in brief: as §4
Rattus norvegicus [15] = assay: Ex vivo receptor occupancy in ip dosed rat brain superior coliculus assessed inhibition of [125I]NPS binding after 30 mins; assay type: functional, organism-based; method in brief: as §4
Neuropeptide S receptor [16] = target: T3, Neuropeptide S receptor; assay: Displacement of [125I]NPS from NPS receptor in rat brain superior coliculus after 30 mins; assay type: tissue-based
Method in brief: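 Rat brain sections from vehicle-treated animals (25% HPB cyclodextrin/75% sterile water, ip), preincubated in vitro with titrated compound. Nonspecific binding from co-incubation with 2 µM unlabeled hNPS. 2–3 sections per concentration. Mean ± SEM.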

Rattus norvegicus [17] = assay: Ex vivo receptor occupancy of NPS receptor in rat brain anterior olfactory nucleus at 30 mg/kg, ip after 30 mins; assay type: functional, organism-based; design: dose 30 mg/kg; method in brief: as §4
Rattus norvegicus [18] = assay: Ex vivo receptor occupancy of NPS receptor in rat brain dorsal endopiriform nucleus at 30 mg/kg, ip after 30 mins; assay type: functional, organism-based; design: dose 30 mg/kg; method in brief: as §4
Rattus norvegicus [19] = assay: Ex vivo receptor occupancy of NPS receptor in rat brain superior coliculus at 30 mg/kg, ip after 30 mins; assay type: functional, organism-based; design: dose 30 mg/kg; method in brief: as §4

Compound	IC50 (Neuropeptide S receptor [1]) [nM]	efflux ratio [2]	Papp [3] [×10⁻⁶ cm/s]	other results
CN1CCN(C2(CN(Cc3cc4ccccc4n(C)c3=O)C(=O)C3CCCCC3)CCCCC2)CC1	18	10.6		
CC(CCN1CCCC1)N(Cc1cc2ccccc2n(C)c1=O)C(=O)C1CCCCC1 (configuration not stated)	1580			
CC(CCN1CCOCC1)N(Cc1cc2ccccc2n(C)c1=O)C(=O)C1CCCCC1 (configuration not stated)	725			
Cn1c(=O)c(CN(C(=O)C2CCCCC2)C(C)(C)CCN2CCCC2)cc2ccccc21	326			
Cn1c(=O)c(CN(C(=O)C2CCCCC2)C(C)(C)CCN2CCCCC2)cc2ccccc21	31	36	25	
Cn1c(=O)c(CN(C(=O)C2CCCCC2)C(C)(C)CCN2CCOCC2)cc2ccccc21	144	2	23	
CCC(CC)(CCN1CCOCC1)N(Cc1cc2ccccc2n(C)c1=O)C(=O)C1CCCCC1	103			
Cn1c(=O)c(CN(C(=O)C2CCCCC2)C2(CCN3CCOCC3)CCCCC2)cc2ccccc21	398			
CCC(C)(CCN1CCCCC1)N(Cc1cc2ccccc2n(C)c1=O)C(=O)C1CCCCC1 (racemic)	7	43	28	fraction unbound [4]: 0.11
CCC(C)(CCN1CCC(F)CC1)N(Cc1cc2ccccc2n(C)c1=O)C(=O)C1CCCCC1 (racemic)	14	2.6	33	
CCC(C)(CCN1CCC(F)(F)CC1)N(Cc1cc2ccccc2n(C)c1=O)C(=O)C1CCCCC1 (racemic)	22	1.1	25	fraction unbound [4]: 0.03
CCC(C)(CCN1CCOCC1)N(Cc1cc2ccccc2n(C)c1=O)C(=O)C1CCCCC1 (racemic)	23		18	
CCC(C)(CCN1CCOCC1)N(Cc1cc2ccccc2n(C)c1=O)C(=O)C1CCCCC1 (single isomer, unassigned; enantiomer 1) [listing 1 of 2 here]	10			permeability [5]: 36 ×10⁻⁶ cm/s; PPB (Plasma): 82%; concentration at 0.5 h [6]: 4340 nM; concentration at 0.5 h [7]: 1690 nM; concentration at 0.5 h [8]: 101 nM; concentration at 2 h [9]: 2300 nM; concentration at 2 h [10]: 665 nM; concentration at 2 h [11]: 45 nM; EC50 (Neuropeptide S receptor [12]): 1.3 nM; IC50 (Rattus norvegicus [13]; 0.5 h): 570 nM; IC50 (Rattus norvegicus [14]; 0.5 h): 380 nM; IC50 (Rattus norvegicus [15]; 0.5 h): 130 nM; IC50 (Neuropeptide S receptor [16]): 1.44 nM
CCC(C)(CCN1CCOCC1)N(Cc1cc2ccccc2n(C)c1=O)C(=O)C1CCCCC1 (single isomer, unassigned; enantiomer 1) [listing 2 of 2 here]				Activity (Rattus norvegicus [17]): Active; Activity (Rattus norvegicus [18]): Active; Activity (Rattus norvegicus [19]): Active; Activity (Rattus norvegicus [13]): Dose-dependent effect; Activity (Rattus norvegicus [14]): Dose-dependent effect; Activity (Rattus norvegicus [15]): Dose-dependent effect
CCC(C)(CCN1CCOCC1)N(Cc1cc2ccccc2n(C)c1=O)C(=O)C1CCCCC1 (single isomer, unassigned; enantiomer 2)	785			
